Reference: ChEMBL document CHEMBL1157793, “Synthesis and antitumor activity of 1,5-disubstituted 1,2,4-triazoles as cis-restricted combretastatin analogues” (J Med Chem, 2010)
Active and inactive are the calls of the source. No cut-off for these calls is given here.

How the values were obtained:
MCF7 = assay: Antiproliferative activity against human MCF7 cells after 72 hrs by MTT assay; format: functional, cell-based; details: MCF7, 72 h
HeLa [1] = assay: Cell cycle arrest in human HeLa cells assessed as increase in accumulation of cells at G2/M phase after 24 hrs by propidium iodide staining-based flow cytometry; format: functional
Summary of the method: (§1)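 5×10^5 exponentially growing cells treated with compound (7–250 nM range for 24 h; 30 nM for 24 and 48 h), collected, fixed in ice-cold 70% ethanol, lysed with buffer containing RNase A and 0.1% Triton X-100, PI-stained, and DNA content analysed by flow cytometry; phase distribution from DNA histograms. Mean ± SEM of three independent experiments.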

HeLa [2] = assay: Antiproliferative activity against human HeLa cells after 72 hrs by MTT assay; format: functional, cell-based
Jurkat [3] = assay: Antiproliferative activity against human Jurkat cells after 72 hrs by MTT assay; format: functional, cell-based
Summary of the method: (§2)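 Cells seeded at 8×10^3 per well (Jurkat, HL-60, K562 in RPMI-1640; MCF7, A549, HeLa in DMEM; all with 10% FBS, penicillin/streptomycin), incubated 18 h at 37 °C, 5% CO2, then exposed to compound at varying concentrations in complete medium for 72 h.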

Jurkat [4] = assay: Induction of apoptosis in human Jurkat cells assessed as depolarization of mitochondrial membrane potential measured as annexin-V positive cells at 50 nM after 24 hrs by annexin-V-FITC and propidium iodide staining based flow cytometry (reference value: 3.0%); format: functional
Jurkat [5] = assay: Induction of apoptosis in human Jurkat cells assessed as decrease in Bcl2 expression at 50 nM after 24 to 72 hrs by immunoblot method; format: functional, cell-based
Summary of the method: (§3)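 Jurkat cells given 50 nM compound for varying times, washed in cold PBS, lysed on ice 30 min, cleared at 15000g, 4 °C; 20 µg protein run on 7.5–15% SDS-PAGE, blotted to PVDF, probed 2 h at room temperature with rabbit anti-PARP or anti-Bcl-2 (1:1000), peroxidase secondary, ECL detection; β-actin reprobe as loading control.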

HUVEC [6] = assay: Induction of apoptosis in HUVEC expressing GFP assessed as decrease in GFP-positive cell area at 0.5 uM to 10 uM after 30 mins by confocal microscopy; design: scale not given: the % may be the effect or the level left
Bos taurus [7] = organism: Bos taurus; assay: Displacement of [3H]colchicine from bovine tubulin at 1 uM
Summary of the method: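 [3H]Colchicine binding inhibition measured with reaction mixtures of 1 µM tubulin, 5 µM [3H]colchicine and 1 µM test compound.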

Jurkat [8] = assay: Induction of apoptosis in human Jurkat cells assessed as increase in ROS production at 50 nM by H2DCFDA staining based flow cytometry; format: functional, cell-based; details: TDE = time-dependent effect
Summary of the method: (§4)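 After 24, 48, 72 h with 50 nM compound, Jurkat cells resuspended in HBSS with 2.5 µM HE or 0.1 µM H2DCFDA, 30 min at 37 °C, washed, and read by flow cytometry (excitation 488 nm; emission 585 nm HE, 530 nm DCF). Mean ± SEM of three independent experiments.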

A549 = assay: Antiproliferative activity against human A549 cells after 72 hrs by MTT assay; format: functional, cell-based; details: A549, 72 h
Jurkat [9] = assay: Cell cycle arrest in human Jurkat cells by accumulation of cells at G2/M phase at 7 to 250 nM after by propidium iodide staining-based flow cytometry; format: functional; details: TDE = time-dependent effect; summary of the method: as §1
HeLa [10] = assay: Cell cycle arrest in human HeLa cells by accumulation of cells at G2/M phase at 30 nM after 48 hrs by propidium iodide staining-based flow cytometry (reference value: 12%)
Jurkat [11] = assay: Induction of apoptosis in human Jurkat cells assessed as increase in ROS production at 50 nM by HE staining based flow cytometry; format: functional, cell-based; details: TDE = time-dependent effect; summary of the method: as §4
Jurkat [12] = assay: Induction of apoptosis in human Jurkat cells assessed as depolarization of mitochondrial membrane potential measured as annexin-V positive cells at 50 nM after 72 hrs by annexin-V-FITC and propidium iodide staining based flow cytometry (reference value: 3.0%); format: functional
HeLa [13] = assay: Cell cycle arrest in human HeLa cells assessed as decrease in accumulation of cells at G1 phase at 7 to 250 nM after 24 hrs by propidium iodide staining-based flow cytometry; format: functional; summary of the method: as §1
Bos taurus [14] = organism: Bos taurus; assay: Ratio of IC50 for comberestastatin-A4 to IC50 for drug for inhibition of bovine brain tubulin polymerization after 20 mins by turbidimetry
Jurkat [15] = assay: Induction of apoptosis in human Jurkat cells assessed as increase in annexin-V positive cells after 24 to 72 hrs by annexin-V-FITC and propidium iodide staining based flow cytometry; format: functional, cell-based
HeLa [16] = assay: Cell cycle arrest in human HeLa cells assessed as decrease in accumulation of cells at S phase at 7 to 250 nM after 24 hrs by propidium iodide staining-based flow cytometry; format: functional; summary of the method: as §1
Gallus gallus = organism: Gallus gallus; assay: Inhibition of vascular sprouts in chick embryo aorta assessed as vascular disruption at 10 uM after 30 mins by microscopy; format: functional, tissue-based
Summary of the method: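 Aortic arches from day-14 chick embryos sliced, embedded in Matrigel with complete medium; endothelial sprouts formed over 24–48 h. Compound added at various concentrations and vascular channels imaged before and 30 min after addition.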

Jurkat [17] = assay: Cell cycle arrest in human Jurkat cells assessed as accumulation of cells at SubG1 phase at 7 to 250 nM after 24 hrs by propidium iodide staining-based flow cytometry; format: functional; summary of the method: as §1
Jurkat [18] = assay: Induction of apoptosis in human Jurkat cells assessed as increase in PARP cleavage at 50 nM after 24 hrs by immunoblot method; format: functional, cell-based; summary of the method: as §3
HUVEC [19] = assay: Induction of apoptosis in HUVEC expressing GFP assessed as formation of membrane blebs at 0.5 uM to 10 uM after 30 mins by confocal microscopy; details: Homo sapiens
Jurkat [20] = assay: Cell cycle arrest in human Jurkat cells assessed as increase in accumulation of cells at G2/M phase at 7 to 250 nM after 24 hrs by propidium iodide staining-based flow cytometry; format: functional; summary of the method: as §1
HL-60 = assay: Antiproliferative activity against human HL60 cells after 72 hrs by MTT assay; format: functional, cell-based; details: HL-60, 72 h
Jurkat [21] = assay: Induction of apoptosis in human Jurkat cells assessed as depolarization of mitochondrial membrane potential measured as annexin-V positive cells at 50 nM after 48 hrs by annexin-V-FITC and propidium iodide staining based flow cytometry (reference value: 3.0%); format: functional
Jurkat [22] = assay: Induction of apoptosis in human Jurkat cells assessed as activation of caspase-3 at 50 nM by flow cytometry; format: functional, cell-based; details: TDE = time-dependent effect
Summary of the method: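 Jurkat cells exposed to 50 nM compound for 24, 48 and 72 h, fixed in Cytofix buffer 20 min, washed in Perm/Wash, stained 30 min with FITC-conjugated anti-human active caspase-3 fragment antibody; percentage of positive cells by flow cytometry, mean ± SEM of three experiments.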

[23] = Inhibition of bovine brain tubulin polymerization after 20 mins by turbidimetry; design: species or system Bos taurus
Summary of the method: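 Bovine brain tubulin (10 µM) preincubated with varying compound concentrations in glutamate buffer at 30 °C, chilled to 0 °C, 0.4 mM GTP added, then warmed to 30 °C in spectrophotometer; assembly followed by turbidity at 350 nm.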

K562 = assay: Antiproliferative activity against human K562 cells after 72 hrs by MTT assay; format: functional, cell-based; details: K562, 72 h; summary of the method: as §2

IC50 (MCF7) [nM]	IC50 (HeLa [2]) [nM]	IC50 (Jurkat [3]) [nM]	Activity (Bos taurus [7]) [%]	IC50 (A549) [nM]	IC50 (HL-60) [nM]	Structure (SMILES)	Activity (HeLa [1])	Activity (Jurkat [4])	Activity (Jurkat [5])	Activity (Jurkat [8])	Activity (Jurkat [9])	Activity (HeLa [10]) [%]	Activity (Jurkat [11])	Activity (Jurkat [12])	Activity (HeLa [13])	Activity (Jurkat [15])	Activity (HeLa [16])	Activity (Jurkat [17])	Activity (Jurkat [18])	Activity (Jurkat [20])	further results
50	15	5	86	100	20	CCOc1ccc(-c2ncnn2-c2cc(OC)c(OC)c(OC)c2)cc1	Dose-dependent effect	14.4%	Active	tde	tde	70	tde	44.5%	Active	Active	Active	Active	Active	Active	Activity (HUVEC [6]): 30%; Ratio IC50 (Bos taurus [14]): 2; Activity (Gallus gallus): Active; Activity (HUVEC [19]): Active; Activity (Jurkat [21]): 28.4%; Activity (Jurkat [22]): tde; IC50 [23]: 760 nM
17	6	3	75	10	3	CCOc1ccc(-c2ncnn2-c2cc(OC)c(OC)c(OC)c2)cc1Cl	Dose-dependent effect	Active	Active	tde	tde	70	tde	Active	Active	Active	Active	Active	Active	Active	Activity (Jurkat [21]): Active; Activity (Jurkat [22]): tde; IC50 (K562): 20 nM; IC50 [23]: 1500 nM
